From ChEMBL document CHEMBL1129351, “Hypoxia-selective antitumor agents. 14. Synthesis and hypoxic cell cytotoxicity of regioisomers of the hypoxia-selective cytotoxin 5-[N,N-bis(2-chloroethyl)amino]-2,4-dinitrobenzamide” (J Med Chem, 1996)

Tests used:
[1] = Potency in clonogenic assay, defined by hypersensitivity factor calculated for UV4 cells versus AA8 cells [IC50(AA8)/IC50(UV4)]; format: functional, Cricetulus griseus
[2] = system: CHO-AA8; assay: Inhibition of growth under aerobic conditions in AA8 cells; format: functional, cell-based; details: Cricetulus griseus
Outline: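 Growth-inhibition microassay: AA8 cells, 200 per well, were grown 24 h, then exposed aerobically to drug in RMEM with 5% fetal bovine serum for 18 h and washed three times. After a further 78 h they were stained with methylene blue. IC₅₀ = concentration giving 50% growth inhibition relative to controls; means ± SEM, values without SEM from a single determination.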

[3] = Potency in clonogenic assay defined by Hypersensitivity factor calculated for AA8 cells versus EMT6 cells [IC50(AA8)/IC50 (EMT6)]; format: functional
Outline: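 Aerobic growth-inhibition microassay run in parallel on AA8 (200/well), UV4 (300/well) and murine mammary EMT6 (75/well) cells. After 24 h growth, cells were given 18 h drug exposure in RMEM/5% FBS, washed, grown a further 78 h, and stained with methylene blue. The hypersensitivity factor is IC₅₀(AA8)/IC₅₀(named line), reported as intraexperiment means ± SEM.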

[4] = system: UV4; assay: Compound was tested for the concentration required to reduce cell survival under hypoxic conditions, using the cell line UV4 in the clonogenic assay.; format: functional, Cricetulus griseus
Outline: (§1)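 Clonogenic assay on early-plateau Chinese hamster cells, grown in spinner flasks (AA8 to 10⁶/mL, UV4 to 6 × 10⁵/mL) and resuspended in fresh medium. Stirred 10 mL suspensions at 10⁶/mL were exposed to drug for 1 h under continuous 5% CO₂ in N₂; cells and drug solutions were pre-equilibrated under gas for 1 h. C₁₀ = concentration (µM) giving 10% survival relative to controls.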

[5] = The ratio of C10 values in air and N2 using AA8 cell line.; format: functional, CHO-AA8
Outline: (§2)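 Stirred early-plateau suspensions (10⁶/mL) of AA8 or UV4 cells were exposed to drug for 1 h under continuous gassing with 5% CO₂ in air or in N₂, after 1 h pre-equilibration, and then plated for clonogenic survival. C₁₀ (10% survival) was found for each gas phase and the ratio C₁₀(air)/C₁₀(N₂) reported.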

[6] = The ratio of C10 values in air and N2 using UV4 cell line.; format: functional; outline: as §2
[7] = system: CHO-AA8; assay: Inhibitory activity against AA8 cell growth in aerobic condition after 4 hr of exposure; format: functional, cell-based; details: Cricetulus griseus, CHO-AA8, 4 h
[8] = system: CHO-AA8; assay: Compound was tested for the concentration required to reduce cell survival under hypoxic conditions, using the cell line AA8 in the clonogenic assay.; format: functional, Cricetulus griseus; outline: as §1

Compound	Hypersensitivity factor [1]	IC50 [2] [µM]	Hypersensitivity factor [3]	C10 [4] [µM]	Ratio [5]	Ratio [6]	IC50 [7] [µM]	C10 [8] [µM]
NC(=O)c1c([N+](=O)[O-])ccc(N(CCCl)CCCl)c1[N+](=O)[O-]	>2.6	> 244	–	–	–	–	–	–
NC(=O)c1cc([N+](=O)[O-])c(N(CCCl)CCCl)cc1[N+](=O)[O-]	2.8	11	1.9	–	–	–	–	–
O=C(NCC(O)CO)c1ccc(N(CCCl)CCCl)c([N+](=O)[O-])c1[N+](=O)[O-] (stereo unspecified)	2.3	108	3	–	–	–	–	–
O=C(NCC(O)CO)c1c([N+](=O)[O-])ccc(N(CCCl)CCCl)c1[N+](=O)[O-] (stereo unspecified)	2.7	652	1.7	–	–	–	–	–
CN(C)CCNC(=O)c1cc([N+](=O)[O-])cc([N+](=O)[O-])c1N(CCCl)CCCl	13	150	2.5	1100	>2.35	68	–	–
O=C(NCC(O)CO)c1cc([N+](=O)[O-])c(N(CCCl)CCCl)c([N+](=O)[O-])c1 (stereo unspecified)	0.9	320	2.3	–	–	–	–	–
NC(=O)c1cc([N+](=O)[O-])cc([N+](=O)[O-])c1N(CCCl)CCCl	4.3	73	0.7	–	–	–	–	–
O=C(NCC(O)CO)c1cc([N+](=O)[O-])cc([N+](=O)[O-])c1N(CCCl)CCCl (stereo unspecified)	4.9	500	1.8	–	–	–	–	–
NC(=O)c1cc(N(CCCl)CCCl)c(NO)cc1[N+](=O)[O-]	–	–	–	–	–	–	180	–
NC(=O)c1cc([N+](=O)[O-])c(N(CCCl)CCCl)c([N+](=O)[O-])c1	1.5	97	1.3	–	–	–	–	–
CN(C)CCNC(=O)c1cc([N+](=O)[O-])c([N+](=O)[O-])cc1N(CCCl)CCCl	1.4	4	3	18	0.098	1.8	–	44
NC(=O)c1cc(N(CCCl)CCCl)c([N+](=O)[O-])cc1[N+](=O)[O-]	6.4	–	1.1	3400	–	42	–	–
O=C(NCC(O)CO)c1cc([N+](=O)[O-])c(N(CCCl)CCCl)cc1[N+](=O)[O-] (stereo unspecified)	12	81	3.5	–	–	–	–	–
CN(C)CCNC(=O)c1cc(N(CCCl)CCCl)c([N+](=O)[O-])cc1[N+](=O)[O-]	3.1	–	6.7	400	3.1	44	–	1300
CN(C)CCNC(=O)c1ccc(N(CCCl)CCCl)c([N+](=O)[O-])c1[N+](=O)[O-]	1	13	1.2	160	0.82	4	–	140
CN(C)CCNC(=O)c1cc([N+](=O)[O-])c(N(CCCl)CCCl)cc1[N+](=O)[O-]	13	12	5.8	12	3.2	7.5	–	120
CN(C)CCNC(=O)c1cc([N+](=O)[O-])c(N(CCCl)CCCl)c([N+](=O)[O-])c1	1.8	62	2.1	250	0.96	1.04	–	270
O=C(NCC(O)CO)c1cc([N+](=O)[O-])c([N+](=O)[O-])cc1N(CCCl)CCCl (stereo unspecified)	1.5	73	1.9	–	–	–	–	–
NC(=O)c1ccc(N(CCCl)CCCl)c([N+](=O)[O-])c1[N+](=O)[O-]	1	20	3.1	–	–	–	–	–
NC(=O)c1cc([N+](=O)[O-])c([N+](=O)[O-])cc1N(CCCl)CCCl	0.88	1.6	0.43	–	–	–	–	–
O=C(NCC(O)CO)c1cc(N(CCCl)CCCl)c([N+](=O)[O-])cc1[N+](=O)[O-] (stereo unspecified)	3.4	–	2.3	3600	–	8.6	–	–
CN(C)CCNC(=O)c1c([N+](=O)[O-])ccc(N(CCCl)CCCl)c1[N+](=O)[O-]	2.7	426	3	2200	2.2	116	–	2200
